# Results published in ChEMBL document CHEMBL4304743, “Discovery of ( E)- N1-(3-Fluorophenyl)- N3-(3-(2-(pyridin-2-yl)vinyl)-1 H-indazol-6-yl)malonamide (CHMFL-KIT-033) as a Novel c-KIT T670I Mutant Selective Kinase Inhibitor for Gastrointestinal Stromal Tumors (GISTs)” (J Med Chem, 2019).
# Activity calls are given as the source filed them. No cut-off for these calls is given here.
# Key:
# [1] = test system: Mast/stem cell growth factor receptor Kit (Homo sapiens), P10721 [V559D,T670I]; assay: Inhibition of TEL fused c-KIT T670I/V559D double mutant (unknown origin) transfected in mouse BAF3 cells assessed as growth inhibition after 72 hrs by CCK8 assay; assay type: cell-based
# Sequence of Mast/stem cell growth factor receptor Kit (Homo sapiens), P10721 [V559D,T670I] (P10721 whole entry V559D/T670I, the tested form may be a part): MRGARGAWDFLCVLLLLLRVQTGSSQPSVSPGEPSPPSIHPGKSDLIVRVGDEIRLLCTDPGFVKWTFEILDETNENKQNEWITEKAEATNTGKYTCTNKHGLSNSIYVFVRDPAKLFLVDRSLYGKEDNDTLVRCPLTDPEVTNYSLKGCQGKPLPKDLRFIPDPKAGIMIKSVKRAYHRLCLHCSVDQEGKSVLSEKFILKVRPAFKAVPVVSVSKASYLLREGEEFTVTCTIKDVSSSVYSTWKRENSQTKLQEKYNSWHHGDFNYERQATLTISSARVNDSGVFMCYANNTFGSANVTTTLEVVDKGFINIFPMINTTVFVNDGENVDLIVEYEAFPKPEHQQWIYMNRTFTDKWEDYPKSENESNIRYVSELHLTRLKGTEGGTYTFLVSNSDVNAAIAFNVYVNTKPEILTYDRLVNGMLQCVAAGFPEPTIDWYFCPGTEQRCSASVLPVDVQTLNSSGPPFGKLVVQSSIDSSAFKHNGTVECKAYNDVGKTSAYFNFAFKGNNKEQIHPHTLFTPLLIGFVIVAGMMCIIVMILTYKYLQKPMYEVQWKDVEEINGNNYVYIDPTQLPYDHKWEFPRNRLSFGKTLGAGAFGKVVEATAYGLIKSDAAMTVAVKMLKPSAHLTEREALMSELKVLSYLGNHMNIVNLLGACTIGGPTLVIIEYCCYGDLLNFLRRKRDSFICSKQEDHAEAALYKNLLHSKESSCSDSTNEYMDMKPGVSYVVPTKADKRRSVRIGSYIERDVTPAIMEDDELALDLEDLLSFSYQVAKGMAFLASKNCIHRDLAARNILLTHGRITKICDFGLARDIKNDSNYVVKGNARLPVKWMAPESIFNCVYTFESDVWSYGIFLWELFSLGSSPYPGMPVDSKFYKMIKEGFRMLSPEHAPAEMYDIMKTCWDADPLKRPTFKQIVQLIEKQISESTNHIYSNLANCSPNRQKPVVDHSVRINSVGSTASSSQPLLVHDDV
# Method in brief: (§1)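 Tel-c-KIT-transformed BaF3 lines (IL-3 independent) kept in RPMI 1640 with 10% FBS, 2% L-glutamine and pen/strep. Cells at 1.5 to 5 × 10^4 cells/mL mixed with graded compound and incubated 72 h at 37 °C, 5% CO2. Viability by CCK-8 absorbance at 450 nm, normalized to DMSO. GI50 from dose–response fit.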
# [2] = test system: Mast/stem cell growth factor receptor Kit (Homo sapiens), P10721 [A829P]; assay: Inhibition of TEL fused c-KIT A829P mutant (unknown origin) transfected in mouse BAF3 cells assessed as growth inhibition after 72 hrs by CCK8 assay; assay type: cell-based; method in brief: as §1
# Sequence of Mast/stem cell growth factor receptor Kit (Homo sapiens), P10721 [A829P] (P10721 whole entry A829P, the tested form may be a part): as the sequence (P10721 whole entry V559D/T670I, the tested form may be a part) above, with D559V, I670T, A829P counted along it
# [3] = biological target: Mast/stem cell growth factor receptor Kit (Homo sapiens, UniProt P10721, T670I); assay: Inhibition of His-tagged c-KIT T670I mutant (544 to 935 residues) (unknown origin) expressed in baculovirus infected sf9 cells pre-incubated for 60 mins followed by ATP addition and measured after 1 hr by Z-LYTE assay
# Sequence of Mast/stem cell growth factor receptor Kit (P10721 26-976 T670I limits assumed): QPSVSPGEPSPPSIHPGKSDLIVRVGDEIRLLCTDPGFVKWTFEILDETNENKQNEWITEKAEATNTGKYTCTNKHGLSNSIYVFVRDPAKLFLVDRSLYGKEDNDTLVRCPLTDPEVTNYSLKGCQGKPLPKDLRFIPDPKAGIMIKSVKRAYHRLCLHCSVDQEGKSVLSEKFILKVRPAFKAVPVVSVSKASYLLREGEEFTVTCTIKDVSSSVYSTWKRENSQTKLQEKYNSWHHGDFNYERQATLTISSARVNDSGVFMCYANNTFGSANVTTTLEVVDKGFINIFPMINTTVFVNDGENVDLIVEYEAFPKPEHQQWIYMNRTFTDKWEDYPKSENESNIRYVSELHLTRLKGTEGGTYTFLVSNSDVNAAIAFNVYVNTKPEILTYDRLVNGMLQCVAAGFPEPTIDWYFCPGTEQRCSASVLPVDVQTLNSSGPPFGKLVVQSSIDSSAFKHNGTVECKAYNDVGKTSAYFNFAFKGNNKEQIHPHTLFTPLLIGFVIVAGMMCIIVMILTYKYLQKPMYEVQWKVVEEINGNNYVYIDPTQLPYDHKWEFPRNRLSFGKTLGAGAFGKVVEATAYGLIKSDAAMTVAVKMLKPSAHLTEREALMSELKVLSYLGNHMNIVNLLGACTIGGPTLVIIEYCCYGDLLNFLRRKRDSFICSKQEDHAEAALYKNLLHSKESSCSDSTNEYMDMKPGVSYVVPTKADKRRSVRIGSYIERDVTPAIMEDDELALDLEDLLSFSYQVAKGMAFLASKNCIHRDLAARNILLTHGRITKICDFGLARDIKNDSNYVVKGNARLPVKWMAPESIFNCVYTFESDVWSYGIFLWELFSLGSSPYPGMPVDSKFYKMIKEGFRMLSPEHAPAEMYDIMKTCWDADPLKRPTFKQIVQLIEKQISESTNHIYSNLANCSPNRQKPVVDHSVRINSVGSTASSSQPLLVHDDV
# [4] = biological target: Platelet-derived growth factor receptor alpha (Homo sapiens, UniProt P16234); assay: Binding affinity to wild-type human partial length PDGFRA (V575 to D1002 residues) expressed in mammalian expression system assessed as enzyme remaining activity at 1 uM by Kinomescan assay relative to control
# Sequence of Platelet-derived growth factor receptor alpha (P16234 whole entry, the tested form may be a part): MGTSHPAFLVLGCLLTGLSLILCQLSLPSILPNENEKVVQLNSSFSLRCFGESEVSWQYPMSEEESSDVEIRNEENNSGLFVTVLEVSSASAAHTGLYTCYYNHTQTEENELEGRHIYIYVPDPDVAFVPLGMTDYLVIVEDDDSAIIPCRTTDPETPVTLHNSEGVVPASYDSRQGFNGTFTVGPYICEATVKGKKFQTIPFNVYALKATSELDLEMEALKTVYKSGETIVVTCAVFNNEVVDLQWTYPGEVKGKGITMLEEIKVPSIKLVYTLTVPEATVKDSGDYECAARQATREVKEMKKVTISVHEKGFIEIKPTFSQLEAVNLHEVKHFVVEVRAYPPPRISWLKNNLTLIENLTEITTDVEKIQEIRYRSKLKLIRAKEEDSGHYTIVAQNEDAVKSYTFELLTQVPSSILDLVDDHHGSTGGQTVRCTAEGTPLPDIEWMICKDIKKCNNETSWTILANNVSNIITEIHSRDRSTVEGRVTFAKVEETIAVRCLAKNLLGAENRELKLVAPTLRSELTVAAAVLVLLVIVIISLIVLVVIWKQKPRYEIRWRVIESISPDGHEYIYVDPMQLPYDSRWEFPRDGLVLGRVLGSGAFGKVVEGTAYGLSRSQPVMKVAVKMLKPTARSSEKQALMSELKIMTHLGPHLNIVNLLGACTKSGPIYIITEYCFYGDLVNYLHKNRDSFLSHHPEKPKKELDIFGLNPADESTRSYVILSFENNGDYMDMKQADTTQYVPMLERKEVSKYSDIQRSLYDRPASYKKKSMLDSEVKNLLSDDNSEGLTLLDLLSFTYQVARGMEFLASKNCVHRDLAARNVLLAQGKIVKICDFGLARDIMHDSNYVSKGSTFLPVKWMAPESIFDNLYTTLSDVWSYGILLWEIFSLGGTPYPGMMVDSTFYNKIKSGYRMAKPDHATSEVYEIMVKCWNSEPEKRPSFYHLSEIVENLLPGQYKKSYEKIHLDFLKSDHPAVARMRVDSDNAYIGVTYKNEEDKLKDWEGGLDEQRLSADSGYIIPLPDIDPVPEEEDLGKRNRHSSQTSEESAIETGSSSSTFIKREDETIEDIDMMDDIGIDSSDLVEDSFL
# [5] = test system: Mast/stem cell growth factor receptor Kit (Homo sapiens), P10721 [UNDEFINED MUTATION]; assay: Inhibition of c-KIT 560 to 578 deletion mutant in human GISTT1 cells assessed as reduction in c-KIT autophosphorylation at Y719 residue at 0.1 uM to 3 uM after 1 hr by Western blot analysis; assay type: cell-based
# Sequence of Mast/stem cell growth factor receptor Kit (Homo sapiens), P10721 [UNDEFINED MUTATION] (P10721 whole entry, looked up, stated change not applied): as the sequence (P10721 whole entry V559D/T670I, the tested form may be a part) above, with D559V, I670T counted along it
# Method in brief: (§2)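 Serial compound dilutions applied for 1 h to GIST-T1, GIST-T1-T670I (CRISPR/Cas9 T670I knock-in, clone confirmed by Sanger sequencing) or GIST-5R cells in DMEM with 10% FBS. Cells then lysed and phospho-proteins detected by standard Western blotting.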
# [6] = test system: Mast/stem cell growth factor receptor Kit (Homo sapiens), P10721 [UNDEFINED MUTATION]; assay: Inhibition of c-KIT 560 to 578 deletion/T670I double mutant in human GIST5R cells assessed as reduction in c-KIT autophosphorylation at Y703 residue at 0.1 uM to 3 uM after 1 hr by Western blot analysis; assay type: cell-based; method in brief: as §2
# [7] = test system: Mast/stem cell growth factor receptor Kit (Homo sapiens), P10721 [UNDEFINED MUTATION]; assay: Inhibition of c-KIT 560 to 578 deletion/T670I double mutant in human GIST5R cells assessed as reduction in c-KIT autophosphorylation at Y823 residue at 0.1 uM to 3 uM after 1 hr by Western blot analysis; assay type: cell-based; method in brief: as §2
# [8] = test system: Mast/stem cell growth factor receptor Kit (Homo sapiens), P10721 [UNDEFINED MUTATION]; assay: Inhibition of c-KIT 560 to 578 deletion/T670I double mutant in human GISTT1 cells assessed as reduction in AKT phosphorylation at S473 residue at 0.1 uM to 3 uM after 1 hr by Western blot analysis; assay type: cell-based; method in brief: as §2
# [9] = test system: Mast/stem cell growth factor receptor Kit (Homo sapiens), P10721 [UNDEFINED MUTATION]; assay: Inhibition of c-KIT 560 to 578 deletion/T670I double mutant in human GISTT1 cells assessed as reduction in STAT3 phosphorylation after 1 hr by Western blot analysis; assay type: cell-based; method in brief: as §2
# [10] = test system: GISTT1; assay: Induction of apoptosis in human GISTT1 cells harboring c-KIT 560 to 578 deletion mutant assessed as increase in cleaved caspase level after 24 hrs by Western blot analysis; assay type: functional, cell-based
# [11] = test system: GISTT1; assay: Induction of apoptosis in human GISTT1 cells harboring c-KIT 560 to 578 deletion/T670I double mutant assessed as increase in cleaved caspase level after 24 hrs by Western blot analysis; assay type: functional, cell-based
# [12] = organism: Homo sapiens; assay: Induction of cell cycle arrest in human GIST5R cells harboring 560 to 578 deletion/T670I double mutant after 24 hrs; assay type: functional, cell-based
# [13] = Apparent volume of distribution in Sprague-Dawley rat at 1 mg/kg, iv measured after 2 to 720 mins by LC-tandem mass spectrometry analysis; assay type: ADME, organism-based; conditions: in vivo, read-out: Vz
# Method in brief: (§3)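 Male Sprague-Dawley rats (190-210 g), fasted 12 h, randomized into two groups: 1 mg/kg i.v. or 10 mg/kg p.o., both formulated in 10% DMSO/90% of 5% glucose water. Blood sampled at 2-720 min (i.v.) or 5-720 min (p.o.). Plasma protein-precipitated with methanol, caffeine internal standard, LC-MS/MS. Noncompartmental analysis; triplicate, ±SD.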
# [14] = MRT (0 to infinity) in Sprague-Dawley rat at 1 mg/kg, iv measured after 2 to 720 mins by LC-tandem mass spectrometry analysis; assay type: ADME, organism-based; conditions: in vivo
# Method in brief: (§4)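 Male Sprague–Dawley rats (190-210 g), fasted 12 h, given 1 mg/kg i.v. or 10 mg/kg p.o. in DMSO/5% glucose water (1:9). Blood sampled at 2–720 min (i.v.) or 5–720 min (p.o.). Plasma proteins precipitated with methanol using caffeine internal standard, then LC-MS/MS. Noncompartmental analysis; F = AUC0-∞ ratio corrected for dose; triplicate ±SD.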
# [15] = AUC (0 to t) in Sprague-Dawley rat at 10 mg/kg, po measured after 5 to 720 mins by LC-tandem mass spectrometry analysis; assay type: ADME, organism-based; conditions: in vivo; method in brief: as §3
# [16] = Oral bioavailability in Sprague-Dawley rat at 10 mg/kg measured after 5 to 720 mins by LC-tandem mass spectrometry analysis; assay type: ADME, organism-based; conditions: in vivo; method in brief: as §4
# [17] = MRT (0 to infinity) in mouse at 1 mg/kg, iv measured after 2 to 720 mins by LC-tandem mass spectrometry analysis; assay type: ADME, organism-based; conditions: in vivo
# [18] = test system: Mus musculus; assay: Inhibition of c-KIT phosphorylation at Y703 residue in tumor of human GIST5R cells xenografted in nude mouse at 100 mg/kg, po administered as single dose and measured at 2 hrs; assay type: functional, organism-based
# Method in brief: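 Female nu/nu mice bearing subcutaneous GIST-5R xenografts (cells in Matrigel, right flank) given one oral gavage dose of 100 mg/kg in HKI suspension (0.5% methocellulose/0.4% Tween80 in ddH2O). Tumors collected over a 2 h time course; p-c-KIT, p-ERK and p-AKT assessed by Western blot; plasma drug levels monitored in parallel.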
# [19] = Drug level in plasma of nude mouse xenograted with human GIST5R cells at 100 mg/kg, po administered as single dose and measured at 30 mins; assay type: ADME, organism-based; conditions: in vivo, 0.5 h
# Method in brief: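 GIST-5R xenograft nu/nu mice given a single 100 mg/kg oral dose; plasma drug concentration followed over a time course alongside tumor p-c-KIT, p-ERK and p-AKT.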
# [20] = Antitumor activity against human GIST5R cells xenografted in nude mouse assessed as tumor weight at 50 mg/kg, po administered […] via gavage for 28 days (reference value: 0.59g); assay type: functional
# Method in brief: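 Female nu/nu mice (5 weeks old) given subcutaneous right-flank GIST-5R cells in Matrigel. Dosing began at tumors of 200-400 mm3; randomized, 4 mice per group. Daily oral dosing (QD) at 25, 50 or 100 mg/kg in 0.5% methylcellulose/0.4% Tween80, or vehicle alone, for 28 days. Body weight and tumor volume, (W²×L)/2, measured daily; mean±SEM.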
structure (smiles),measurement,setting,value
O=C(CC(=O)Nc1ccc2c(/C=C/c3ccccn3)n[nH]c2c1)Nc1cccc(F)c1,GI50,[1],122 nM
same,GI50,[2],6 µM
same,IC50,[3],45 nM
same,Activity,[4],3.4%
same,inhibition,[5],Active
same,inhibition,[6],Active
same,inhibition,[7],Active
same,inhibition,[8],Active
same,inhibition,[9],Dose-dependent effect
same,Activity,[10],Dose-dependent effect
same,Activity,[11],Dose-dependent effect
same,Activity,[12],Dose-dependent effect
same,Vd,[13],49.3 L/kg
same,MRT inf,[14],6.4 h
same,AUC(0-t),[15],712 ng·h/mL
same,bioavailability,[16],27.5%
same,MRT inf,[17],24 min
same,inhibition,[18],Active
same,Drug uptake,[19],Active
same,Activity,[20],0.25 g
